# Compound activity (PubChem BioAssay)
# In the library only some 3.2% were active in any assay of this set; here they are far more common.
# CHO parental Ca: counter-screen for OX1R antagonists: effect in parental CHO cells; 330,000 compounds, 0.63% hits; AID 463079; inhibition, % at 5.6 µM; parental CHO-K1, ATP-induced calcium, Fluo-8 fluorescence;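 active = inhibition above that plate's mean sample inhibition plus 3 SD, cut at about 26% in these data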;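 also: 0% = ATP-challenged DMSO wells and 100% = DMSO wells without ATP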
#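 Test system: parental CHO cells; detection: calcium-sensitive Fluo-8 fluorescence; evaluation: percent inhibition of calcium signal; also added: ATP as calcium-mobilizing challenge; repeats: one well per compound; control set: ATP-challenged DMSO wells low, unchallenged DMSO wells high; compound: single nominal dose of 5.6 µM per compound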
# GPR7 antagonist: human neuropeptides B/W receptor 1 antagonism; 290,000 compounds, 1.1% hits; inhibition, % at 4.4 µM; AID 1861; P48145; GPR7-expressing cells, fluorescence antagonist assay; in the data active = inhibition above about 16%, passing the limit was not always enough;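 also: cells stimulated with the agonist NPW; 0% = agonist with vehicle and 100% = vehicle without agonist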
# Target sequence (P48145 whole entry, looked up): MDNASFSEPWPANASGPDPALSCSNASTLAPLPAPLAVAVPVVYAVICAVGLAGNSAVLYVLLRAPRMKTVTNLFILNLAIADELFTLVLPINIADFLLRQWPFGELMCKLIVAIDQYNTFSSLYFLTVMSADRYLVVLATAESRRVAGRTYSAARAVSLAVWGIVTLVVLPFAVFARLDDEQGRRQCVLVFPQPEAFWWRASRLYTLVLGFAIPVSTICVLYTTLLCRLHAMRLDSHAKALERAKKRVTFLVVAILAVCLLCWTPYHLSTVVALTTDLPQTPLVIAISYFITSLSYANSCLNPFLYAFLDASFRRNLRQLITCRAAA
# OX1R antag-1: antagonists of human orexin 1 receptor | 330,000 compounds, 0.43% hits | AID 434989 | inhibition, % at 5 µM | O43613 | CHO/OX1R cells, Fluo-8 calcium fluorescence, orexin A;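 active = inhibition above its plate's threshold, mean inhibition of all tested compounds on the plate plus 3 SD, cut at about 37% in these data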;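 also: 0% = orexin A challenge wells and 100% = SB-334867-A antagonist wells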
# TRPML3 agonist: human mucolipin-3 channel agonism | 220,000 compounds, 0.29% hits | Q8TDD5 | activation, % at 3 µM | HEK293 TRPML3-YFP, Fluo-8 calcium fluorescence; 100% = the carbachol control signal;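 active = activation above its plate's cutoff, the mean activation of the plate's test wells plus 3 SD, cut at about 12% in these data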;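 also: 0% = DMSO only wells and 100% = carbachol wells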
#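 Material: HEK293 cells stably carrying human TRPML3-YFP; compound dosing: single dose, 3 µM final nominal compound, 0.3% DMSO final; incubation: 1-h 37 °C dye load, 5-s basal, 120-s post-compound reads; technique: Fluo-8 intracellular calcium fluorescence, excitation 470-495 nm, emission 515-575 nm; read-out basis: percent activation from peak-to-basal fluorescence ratio, scaled between DMSO and carbachol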
# OX1R antag-2: antagonists of human orexin 1 receptor (OX1R). 330,000 compounds, 1.8% hits. AID 485270. OX1R-expressing cells, FRET antagonist read-out. inhibition, % at 6.6 µM; in the data active = inhibition mostly above about 38%, no sharp cut-off; inactive = mostly below about 40%;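 also: 0% = agonist challenge alone and 100% = reference antagonist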
# TRPN1 ag: agonists of zebrafish TRPN1 channel; AID 1424; HEK293 zebrafish TRPN1-YFP, Fluo-8 calcium fluorescence; 100% = response to 87 µM carbachol; activation, % at 3 µM; 220,000 compounds, 0.18% hits;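 active = activation above its plate's cutoff, the mean activation of test wells on that plate plus 3 SD, cut at about 19% in these data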;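 also: 0% = DMSO alone and 100% = 87 µM carbachol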
#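 System: zebrafish TRPN1-YFP in HEK293 cells / Dosing: 3 µM single point / Timing: dye loading 1 h at 37 °C, then 30 min room temperature / Signal: Fluo-8 calcium fluorescence, excitation 470-495 nm, emission 515-575 nm / Read-out basis: percent activation from peak over basal fluorescence ratio, control-normalized / Control set: high carbachol 87 µM, low DMSO alone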
# Active calls of the source: *; . = no result given.
SMILES,CHO parental Ca,GPR7 antagonist,OX1R antag-1,TRPML3 agonist,OX1R antag-2,TRPN1 ag
COc1ccc(NS(=O)(=O)c2ccc(S(=O)(=O)N3CCCC3)cc2)cc1,40*,5,14,2,17,3
O=C(Nc1ccccc1[N+](=O)[O-])c1cccc(N2C(=O)CCC2=O)c1,-3,0,-15,.,40,.
CCc1nnc(N/N=C/c2cc(Br)c(O)cc2O)n1N,-2,-10,-16,.,72*,.
OCC(O)C(O)C(O)C(O)c1nc2ccccc2[nH]1 (centres undefined),0,-1,-6,0,27,0
CCOC(=O)CS(=O)(=O)c1nc(-c2ccccc2)cc(C(F)(F)F)n1,8,39*,7,-1,49,10
CCc1ccc([C@@H]2CC=C(C(=O)O)[C@H](c3ccc(Br)cc3)N2S(=O)(=O)c2ccc(C)cc2)cc1,-3,.,-12,.,1,.
C=CCn1c(SC)nnc1-c1cccc([N+](=O)[O-])c1,-7,-5,-3,0,53*,1
Cc1ccc(S(=O)(=O)NCCNc2ccc(Br)c(C)c2)cc1,37*,.,25,.,13,.
CC1Sc2ccc(S(=O)(=O)CCC(=O)N3CCN(c4ccccc4)CC3)cc2NC1=O (centres undefined),-23,-5,-24,.,3,.
CCCCNS(=O)(=O)c1ccc2nc(SCC(=O)Nc3sccc3C#N)[nH]c2c1,47*,13,54*,1,76*,4
CCOC(=O)c1ccc(NC(=S)NCCc2ccccc2)cc1,60*,-8,39,6,32,11
Cc1ccc(C(=O)N2CCN(c3ccc(C(F)(F)F)cn3)CC2)o1,-8,.,-5,.,5,.
CC(=O)c1ccc(N2CCN(S(=O)(=O)c3ccc4c(c3)CC(C)N4C(C)=O)CC2)cc1 (centres undefined),30,22,42*,.,25,.
O=C(NN=Cc1ccccc1C(=O)O)c1ccc(NS(=O)(=O)c2cccs2)cc1,-2,.,-7,.,5,.
Cc1cc2c(cc1S(=O)(=O)N1CCN(c3ccccc3)CC1)OCCN2C,34*,-1,-32,.,17,.
C=CCNC(=S)N1CCc2c([nH]c3ccccc23)C1C (centres undefined),7,11,4,0,16,0
CSc1ccccc1OCc1cc(C(=O)N2CCc3c(Cl)cccc3C2)no1,58*,-9,62*,.,42,.
Cc1nnc(N/N=C/c2ccccc2F)n1N,0,1,-5,.,30,.
O=C(COC(=O)c1ccc2c(=O)n3c(nc2c1)CCC3)Nc1ccc(OC(F)F)cc1,-26,-2,-17,1,21,-1
CCOC(=O)N1C2C=C(C)[C@@H]2[C@@H]2CC(=O)N21 (some centres undefined),-5,0,-1,1,8,2
COc1ccccc1Nc1ncccc1C(=O)NCc1ccccc1,-12,-10,-1,1,75*,0
CC(CCc1ccccc1)NC(=O)C(Cc1ccccc1)NS(=O)(=O)c1cccs1 (centres undefined),-21,6,-18,-1,38*,-2
Cc1ccccc1OCC(=O)N1N=C(C(F)(F)F)CC1(O)C(C)(C)C (centres undefined),33*,-12,17,0,23,0
Cc1cc(C)c(C)c(S(=O)(=O)N2CCC(C(=O)Nc3ccncc3)CC2)c1C,-8,-17,-23,.,27,.
CC(=O)c1cccc(NS(=O)(=O)c2ccc(-c3cnc(C4CC4)o3)cc2)c1,50*,31,13,.,36,.
SMILES,CHO parental Ca,GPR7 antagonist,OX1R antag-1,TRPML3 agonist,OX1R antag-2,TRPN1 ag
CCCC(c1nnnn1Cc1ccco1)N1CCN(c2ccccc2)CC1 (centres undefined),-16,8,-12,0,26,-1
O=C(N/N=C/c1c(O)ccc2ccccc12)c1cccnc1,17,23,-16,.,16,.
CC(=O)c1cn(-c2ccc([N+](=O)[O-])cc2)c(=O)n(C)c1=O,-8,.,-8,.,39*,.
N#Cc1c(C(F)(F)F)cc(-c2ccco2)nc1SCc1ccncc1,-4,-7,8,4,24,6
CCOC(=O)c1sc(NC(=O)c2ccc(C)o2)nc1C,-20,-10,19,0,54*,3
CCn1cc(C(=O)N2CCCC(CO)(Cc3ccccc3C)C2)cn1 (centres undefined),-9,1,-8,.,6,.
